Assay: Toxicity liver stage against HepG2, at 10uM
Assay type: cell-based
Set-up: test concentration 10 uM, cell line HepG2-A16-CD81EGFP
Conditions: human, HepG2-A16-CD81EGFP cells; read-out: INHIBITION
Procedure, shortened: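 Uninfected HepG2-A16-CD81EGFP cells, 3 × 10^3 per well, 1536-well, plated on prespotted compound at 10 μM final, parasite-free screening media added to match infected plates; puromycin 10 μM positive, DMSO 0.5% negative; run in parallel with 48 h PbLuc assay at 37 °C, 5% CO2; viability by CellTiter-Glo luminescence, normalized to controls.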

SMILES | cytotoxicity at 10 µM
CCOCC(=O)N1CC[C@H]2O[C@@H](C)C[C@H]2C1 | -67.9%
Cc1nccc([C@H]2C[C@@H]3CCN(Cc4ccco4)C[C@H]3O2)n1 | -1.03%
O=C(c1ccnnc1)N1C[C@H](OCc2ccccn2)[C@H]2COC[C@H]21 | -7.52%
O=C(c1ccccn1)N1CCC2(CC1)COC(COc1cccnc1)C2 (stereo unspecified) | -1.98%
CC(C)Cc1n[nH]c(C2CC(=O)N(CC(C)C)C2)n1 (stereo unspecified) | 3.49%
O=C(NC1CCCC1)c1cc(Cn2cnc3ccccc32)on1 | 4.51%
CN(C)CCN1CC(C(=O)NCc2ccc(C#N)cc2)CC1=O (stereo unspecified) | -6.02%
c1cc(-c2nc3c(c(NCCc4c[nH]cn4)n2)CCNCC3)ccn1 | -146%
CN(Cc1ccc2nsnc2c1)C(=O)Cn1ncc(N(C)C)cc1=O | 3.67%
CC(C)C1CN(C(=O)c2csc(CN(C)C)n2)CCC(=O)N1CC1CC1 (stereo unspecified) | -1.74%
OC[C@H]1CN(Cc2c(Cl)cncc2Cl)C[C@H]1CN1CCCCCC1 | -112%
CCCc1nnc(NC2CCN(CCO)CC2)o1 | 8.35%
Nc1ccc(-c2ccc(F)cc2Cl)cn1 | -151%
CN(C)S(=O)(=O)NCc1cccnc1Oc1ccccc1F | 1.81%
CCc1nnc(CN(C)C[C@@H]2CCCN3CCCC[C@H]23)o1 | 1.52%
Cc1cc(C2CCC2)nc(N(C)Cc2ncccc2C)n1 | -0.392%
O=C(O)COc1ccc(Cl)cc1CN1CCC2(CCNCC2)CC1 | 6.45%
CCN(Cc1ccccc1)C(=O)CCN1C[C@@H](C(=O)O)[C@H](C2CC2)C1 | 6.94%
CN1C(=O)CC(C(=O)O)C12CCN(Cc1ccc(Cl)c(Cl)c1)CC2 (stereo unspecified) | 2.12%

SMILES | cytotoxicity at 10 µM
CN(C)c1nc2c(c(NCc3nnc4n3CCCCC4)n1)CCNC2 | -1.37%
NCCO[C@H]1C[C@@H](O)C12CCN(C(=O)CCOc1ccccc1)CC2 | 3.12%
CN(C)C(=O)c1noc2c1CN(C(=O)CCC1CCCCN1C)CC2 (stereo unspecified) | -2.74%
O=C(O)c1cccnc1CN1CCCCC1CCc1cccs1 (stereo unspecified) | 5.23%
Cc1nn(C)c(C)c1C1COCCN1C(=O)CCc1ccccc1 (stereo unspecified) | -0.284%
CC(C#N)CN(C)Cc1nc2c(cnn2C)c(=O)[nH]1 (stereo unspecified) | -6.45%
CCc1nc(CNCC2CCCN2c2cccnn2)cs1 (stereo unspecified) | -7.69%
CCOc1ncccc1NC(=O)NC1CCN(C(C)=O)CC1 | -6.47%
Cc1cc(C(=O)N2CCCC(n3cccn3)C2)c(C)n1C1CC1 (stereo unspecified) | -16.7%
CC(C)CCC(=O)NCCc1ccn(-c2ccccc2)n1 | -14.6%
Cc1ccccc1CN1CCN(C(C)c2nc(C3CC3)no2)CC1 (stereo unspecified) | -22.2%
CN(Cc1cnn(C)c1)CC1CCCN1c1cccnn1 (stereo unspecified) | -1.07%
Cc1cnn(CC2CCCCN2C(=O)c2ccc3[nH]cnc3c2)c1 (stereo unspecified) | -9.75%
CC(C)c1nc2n(n1)CC(NCc1nc(-c3ccsc3)no1)CC2 (stereo unspecified) | -5.39%
CCc1nnc2n1CCN(CC(=O)Nc1cc(C)on1)C2 | 5.18%
Cn1cc(NC(=O)N2CCC(NS(C)(=O)=O)CC2)ccc1=O | -7.05%
Cc1nn(C)c(N(C)C)c1CNC1CCOc2c(F)cccc21 (stereo unspecified) | -13.9%
CS(=O)(=O)N1CCCCCC1C1CCN(c2ncccc2C#N)CC1 (stereo unspecified) | -3.2%
Cn1cc(CNC2CCCN(Cc3noc(C4CC4)n3)C2)cn1 (stereo unspecified) | -9.52%

SMILES | cytotoxicity at 10 µM
COc1ccc2c(c1)CN(Cc1nc3c(cnn3C)c(=O)[nH]1)CC2 | -8.57%
c1cnn(-c2ccc(CN3CCOC(Cn4cncn4)C3)cc2)c1 (stereo unspecified) | -13.6%
c1ccc(-c2cnc(CN3CCCC3Cn3cncn3)o2)cc1 (stereo unspecified) | -5.82%
Cc1cc(C(F)(F)F)n2nc(C3CCCN3C3CCSCC3)cc2n1 (stereo unspecified) | 1.77%
COCCO[C@H]1CCN(c2ccc(C)nn2)[C@H]1Cc1cccnc1 | 1.53%
COCC(=O)N1CCC2(CC1)CNc1ccc(F)cc12 | 12.2%
CCS(=O)(=O)N1CCOC2(CCCN(c3ccc(C)nn3)C2)C1 (stereo unspecified) | 0.253%
CN1CCN(CC2CC2)C(=O)C12CCN(C(=O)c1ccnnc1)CC2 | 8.49%
O=C([C@@H]1CC[C@@H]2[C@@H](CCN2c2ccncn2)O1)N1CCCCO1 | 3.13%
CCOCC1CN(c2ccncn2)Cc2cnn(CC)c21 (stereo unspecified) | 3.04%
CN(C)C(=O)NCc1cc(=O)n2c(n1)CN(Cc1ccoc1)CCC2 | -99.3%
c1ccc(CO[C@@H]2CC[C@H]3[C@H]2OCCN3Cc2ccsc2)nc1 | -4.69%
Cc1oncc1C(=O)N1CCC2(CCN(Cc3cccnc3)C2=O)C1 (stereo unspecified) | -144%
CC(=O)NCC(=O)N1Cc2nccn2CC(CN(C)C(C)C)C1 (stereo unspecified) | -75.7%
Cn1cc(CN2CCn3cnc(COCC4CC4)c3C2)cn1 | 3.71%
O=C(c1cc(C2CC2)no1)N1C[C@@H]2CC[C@H]1CN(Cc1ccccn1)C2 | 2.21%
CCCn1nccc1NC(=O)CN1CCc2c(nc(C3CC3)n2C)C1 | 3.58%
CCc1cnc(N2C[C@@H]3C[C@H](C(=O)NC4CCC4)[C@H](C2)O3)nc1 | 5.74%
